High-throughput results deposited in PubChem by several laboratories.
p47phox inh = p47phox (human) inhibition. AID 1274. inhibition, % at 24.7 µM. P14598. 220,000 tested, 0.53% active. p47phox/p22phox peptide binding, fluorescence polarization, 2 h;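 active = inhibition above about 30%, limit read from the data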;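 note: 0% = p47phox with labelled peptide and 100% = labelled peptide alone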
RAM inhibit = blocks the yeast RAM network. S. cerevisiae dse1pr::URA3 reporter, 5-FOA growth OD615, 2 d; analog-sensitive cbk1-as2 kinase mutant strain. inhibition, % at 50 µM. 190,000 tested, 1.8% active;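 active = inhibition above a set limit, 3 SD over mean compound inhibition, cut at about 8.4% in these data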;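 note: 0% = DMSO-only wells with no growth and 100% = 10 µM 1-NA-PP1 full growth; inhibition rescues growth on 5-FOA so higher OD means more RAM inhibition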
pCIP destab = p/CIP protein destabilization; F442A p/CIP-EGFP cells, EGFP fluorescence, 16 h; decrease of EGFP signal, % at 10 µM; 290,000 tested, 0.01% active;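 active = EGFP signal decrease of at least 30% at 10 µM or well 3 SD below plate mean, unless failing retest; inactive = the rest, including hits failing retest or dose response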
Dynein cargo inh = dynein cargo transport inhibition. 3617.4 mouse cells, GR-EGFP nuclear translocation imaging; test concentration mostly 20 µM; stimulated with dexamethasone, 1 µM; hits give low values. z-score, hits read low. 220,000 tested, 0.47% active;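 active = plate z-score of nuclear minus cytoplasmic receptor signal below a set negative limit, without overly bright fluorescence or cell loss, cut at about -3.5 in these data, passing the limit was not always enough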;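 note: z-score of nuclear minus cytoplasmic ring GR-EGFP intensity difference per well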
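Buffer or medium: tet-free, stripped-serum medium; reagent: dexamethasone at 1.0 µM final, 30 min; incubation: 48 h induction, 1 h compound, 30 min dex at 37 °C; measured by: formaldehyde fixation, Hoechst nuclear stain, 10x automated fluorescence imaging; read-out: nuclear-to-cytoplasmic GR-EGFP distribution per well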
Numbers without * were called inactive. Shown are actives, neighbours in structure and some others; about 1.9% of the full set was active somewhere.

Screening Nn1c(SCc2ccc([N+](=O)[O-])cc2)nc2ccccc2c1=O returned pCIP destab -13.
`Cc1ccc(C(=O)NC(=S)Nc2cccc(NC(=O)c3ccccc3)c2)cc1[N+](=O)[O-]` gave p47phox inh -9, RAM inhibit 10*, pCIP destab -4 and Dynein cargo inh 0.39.
For COc1ccc(NC(=O)C2CCCN(C(=O)Nc3ccc(F)cc3)C2)cc1OC (stereo not drawn) the results were pCIP destab -2.
`COC(=O)c1scc(C)c1-n1ccc(C(=O)C(=O)N(C)C)c1` gave p47phox inh -4, RAM inhibit 1, pCIP destab -13 and Dynein cargo inh 0.63.
`CSc1ccc(/C=C/C(=O)Nc2ccccc2)cc1` gave p47phox inh -10, RAM inhibit 2, pCIP destab 8 and Dynein cargo inh 0.37.
Screening Cc1ccc2c(c1)N(C(=O)CCC(=O)NC1CCCCCC1)CCO2 returned pCIP destab -7.
O=C(N/C(=C/c1cn(-c2ccccc2)nc1-c1ccccc1)C(=O)N1CCOCC1)c1ccc(Cl)cc1Cl was read as p47phox inh 4, RAM inhibit 8.9*, pCIP destab -9 and Dynein cargo inh -0.57.
CCCCCNC(=O)c1ccc2c(=O)n(CCCN3CCCC3=O)c(=S)[nH]c2c1 was read as p47phox inh 6, RAM inhibit 3, pCIP destab 12 and Dynein cargo inh 0.91.
Screening O=C(CN1C(=O)/C(=C2\SC(=S)N(C3CCS(=O)(=O)C3)C2=O)c2ccccc21)Nc1ccccc1 (stereo not drawn) returned p47phox inh 69*, RAM inhibit 6, pCIP destab 12 and Dynein cargo inh -0.26.
Screening C=CCOC(=O)c1cc(-c2ccc(/C=C3\C(=O)NC(=O)C(C#N)=C3C)o2)ccc1Cl returned p47phox inh 39*, RAM inhibit 8, pCIP destab -8 and Dynein cargo inh -4.4*.
`N#Cc1nc(COc2ccccc2)oc1N1CCC(Cc2ccccc2)CC1` gave p47phox inh -16, RAM inhibit 11*, pCIP destab -3 and Dynein cargo inh -1.4.
For O=C(CCSc1nnc2scc(-c3ccccc3)n12)NCc1ccc2c(c1)OCO2 the results were p47phox inh 5, RAM inhibit 10*, pCIP destab -10 and Dynein cargo inh -0.3.
For c1cc(CSc2nnc(-c3ccc4c(c3)OCO4)o2)ccn1 the results were p47phox inh 5, RAM inhibit 1, pCIP destab -2 and Dynein cargo inh -1.4.
`CCOc1ccc(C2=Nc3ccc(Br)cc3C(c3ccc(N4CCOCC4)cc3)=NN2)cc1` gave p47phox inh -2, RAM inhibit 10*, pCIP destab -2 and Dynein cargo inh -0.062.
Screening COc1ccc(Nc2cc(C(=O)NCCCN3CCOCC3)c3ccccc3n2)cc1OC returned p47phox inh -17, RAM inhibit 1, pCIP destab 0 and Dynein cargo inh 1.8.
`CCOC(=O)c1cnc(SC2CC(=O)N(c3cccc(OC)c3)C2=O)nc1N` (stereo not drawn) gave p47phox inh 0, RAM inhibit 10*, pCIP destab -8 and Dynein cargo inh -0.26.
For CNC(=O)c1c(NC(=O)c2cccc(N3C(=O)CCC3=O)c2)sc2c1CCCC2 the results were p47phox inh 0, pCIP destab 2 and Dynein cargo inh -1.2.
For O=S(=O)(N/N=C\c1ccc(-c2ccccc2Cl)o1)c1ccccc1 the results were p47phox inh -25, RAM inhibit 10*, pCIP destab -7 and Dynein cargo inh 0.34.
`CCN(CC)CCN1C(=O)C(=O)/C(=C(/O)c2ccc(S(=O)(=O)N3CCOCC3)cc2)C1c1ccc(C(C)C)cc1` (stereo not drawn) gave pCIP destab 0.
`CCCc1c(C)nc(N2CCN(c3ccccc3F)CC2)[nH]c1=O` gave pCIP destab -2.
`COc1ccc(CNc2nc(-c3cccnc3)nn2C(=O)C(C)C)cc1` gave p47phox inh 8, RAM inhibit 1, pCIP destab -8 and Dynein cargo inh -0.6.
O=C(N=C1SC2CS(=O)(=O)CC2N1CCc1ccc(F)cc1)C1CCCCC1 (stereo not drawn) was read as pCIP destab -2.
`Cc1ccc(NC(=O)Cn2c(O)c(N=NC(=O)c3cc4ccccc4cc3O)c3ccccc32)cc1` gave p47phox inh 58*, RAM inhibit 2, pCIP destab 2 and Dynein cargo inh -0.44.
COc1cc(NS(=O)(=O)c2ccc(NC(=O)/C=C/c3ccc([N+](=O)[O-])cc3)cc2)ncn1 was read as p47phox inh -12, RAM inhibit 6, pCIP destab -5 and Dynein cargo inh -0.87.
For Cc1ccc(C(=O)COC(=O)c2ccc3c(c2)C(=O)N(c2cccc4ncccc24)C3=O)cc1 the results were p47phox inh 84*, RAM inhibit 5, pCIP destab 7 and Dynein cargo inh 2.1.
For CC(C)C(=O)Nc1ccc(NC(=O)c2ccc(COc3ccccc3)cc2)cc1 the results were pCIP destab 4.
Screening CCCc1nc2ccc(NC(=O)NCCC(=O)OCC)cc2c(=O)n1Cc1cccc(Cl)c1 returned p47phox inh -5, RAM inhibit 10*, pCIP destab 3 and Dynein cargo inh 1.4.
Screening COc1ccc(OC)c(-c2csc(N(C)C(=O)Cc3ccccc3)n2)c1 returned p47phox inh -7, RAM inhibit 9.8*, pCIP destab -10 and Dynein cargo inh -0.32.
For O=c1c2c(-c3ccccc3)csc2nc2c3ccccc3c(NCCN3CCOCC3)nn12 the results were p47phox inh 74*, RAM inhibit 4, pCIP destab -5 and Dynein cargo inh -3.3.
`COc1ccc(OC)c(-c2csc(N(Cc3ccco3)C(=O)c3cccs3)n2)c1` gave p47phox inh -22, RAM inhibit 9.1*, pCIP destab -13 and Dynein cargo inh -0.36.
`Cc1n[nH]c(=O)n1-c1ccc(OCc2ccccc2)cc1` gave p47phox inh -1, RAM inhibit 2, pCIP destab 0 and Dynein cargo inh -0.24.
Screening COc1cccc(NC(=O)CCNC(=O)N2CC(=O)Nc3ccccc32)c1 returned pCIP destab 4.
Screening COc1cc(SC)ccc1C(=O)NCCOc1ccc(Cl)cc1 returned p47phox inh -3, RAM inhibit 3, pCIP destab -10 and Dynein cargo inh -0.094.
Screening CCOc1cc(C(C(=O)NCC2CCCO2)N(C(=O)Cn2nnc3ccccc32)c2ccccc2OC)ccc1O (stereo not drawn) returned pCIP destab -8.
For COc1n[nH]c(C(=O)Nc2nc3ccccc3s2)c1[N+](=O)[O-] the results were p47phox inh -16, RAM inhibit 4, pCIP destab 10 and Dynein cargo inh -0.49.
Screening COc1ccc(CN=CC2=C(O)CNC2=O)cc1 returned p47phox inh -8, RAM inhibit 0, pCIP destab -2 and Dynein cargo inh -0.23.
Screening CCCCNC(=O)/C(C#N)=c1\s/c(=C\c2ccccc2OC(F)F)c(=O)n1CCCOC returned p47phox inh -13, RAM inhibit 9.2*, pCIP destab -7 and Dynein cargo inh -0.31.
For CCCC(C)NC(=O)COc1ccc(Sc2ccc(OCC(=O)NC(C)CCC)cc2)cc1 (stereo not drawn) the results were p47phox inh -18, RAM inhibit 10*, pCIP destab -6 and Dynein cargo inh -0.52.
